Assay [1] is described as follows: inhibitors of TNFa-induced NFkB p65 translocation, primary screen, imaging, HUVEC, MLSMR starter and 10KST1 sets (AID 438;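 active = inhibition above 20% together with a positive visual image hit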;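 note: compound added about 3h40 before a 20 min TNFalpha stimulation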;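 for inhibition: signal is the nuclear over cytoplasmic p65 intensity ratio per well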). Conditions: HUVEC TNFa-induced p65 nuclear translocation; cell count: measured here: nuclei count (cytotoxicity indicator), at 2.08 µM; inhibition: at 2 µM, stronger effect = higher value, 0% TNFa-plus-vehicle, 100% no-TNFa wells.
Assay [2] can be described thus: inhibitors of mutant huntingtin aggregation, primary screen, imaging, exon1htt(103Q)mCFP cells, high-content imaging (AID 483;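 active = visual image review flags a hit and inhibition of aggregation exceeds 20%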;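 note: compound exposure lasted 3 days before fixation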;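 for nuclei count: percent of the per-plate median nuclei count of sample wells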). Conditions: exon1htt(103Q)mCFP cell line, aggregate imaging, at 2 µM; inhibition of aggregation: stronger effect = higher value; nuclei count: measured here: cell count, toxicity.
Assay [3] can be described thus: inhibitors of E-selectin induction by TNFa, primary screen, imaging, HUVEC, immunofluorescence, MLSMR starter and 10KST1 sets (AID 487;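 active = visually confirmed hit in the image check and inhibition above 20%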;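 for inhibition: signal is fraction of cell area covered by stained E-selectin grains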;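 for nuclei count: 100% = median nuclei count of all wells on the same plate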). Conditions: HUVEC TNFalpha-induced E-selectin immunofluorescence imaging, at 2 µM; inhibition: stronger effect = higher value; nuclei count: measured here: cell number, toxicity.
Assay [4] deals with Voltage-gated potassium channel subunit beta-2 (Rattus norvegicus) (UniProt P62483). As to the kind of experiment: KvBeta enzyme negative modulators, primary screen, biochemical, NADPH fluorescence (AID 622;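 active = fluorescence slope higher than the sample average by over 3 SD, cut at about -0.22 in these data, passing the limit was not always enough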;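 note: slope of raw intensity against log time taken from 70 to 1610 s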). The conditions noted are these: recombinant KvBeta, 4-cyanobenzaldehyde reduction, at 10 µM, stronger effect = higher value.
The target is the same in assay [5]. The assay can be described thus: KvBeta positive modulators, primary screen, biochemical, NADPH fluorescence (AID 623).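 Note: fluorescence intensity change per second fitted from 20 to 320 s.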 Conditions: Recombinant KvBeta, NADPH fluorescence decrease slope, 10 min; at 10 µM; stronger effect = lower value.
Assay [6] deals with Muscarinic acetylcholine receptor M4 (Homo sapiens) (UniProt P08173). As to the kind of experiment: compounds altering M4/GIRK thallium flux, either direction, primary screen, M4 allosteric agonist project, cell-based, HEK293 M4/GIRK, BTC-AM (AID 625;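 active = fluorescence slope after compound addition differing from the mean of all tested samples at 99.7% confidence, mostly higher but some lower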;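 note: thallium influx through GIRK channels coupled to M4 in HEK293 cells with BTC-AM dye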). Conditions: at 10 µM, actives lie on both sides. Put shortly:
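System: HEK293 cells with M4 receptor and GIRK channels | Incubation: Cells overnight at 37 °C, BTC-AM loading 1 h, reads 2 min total | Technique: Kinetic BTC-AM fluorescence sampled at 1 Hz, 10 s pre-addition baseline | Measure: Post-addition slope, 15–24 s, of baseline-normalized fluorescence | Control set: Carbachol positive, DMSO negative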

Assay [7] in a line: inhibitors of Sendai virus-induced IRF3 signaling, primary screen, TLR/RLR signaling modifier project, cell-based, Sendai virus stimulus, luciferase, 10K MLSCN set (AID 602276;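 active = inhibition at or above 50% at 10 µM; inactive = inhibition below 50%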;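 note: firefly luciferase from ISG56 promoter only with Renilla not read in this screen; 0% = Sendai virus plus DMSO and 100% = medium plus DMSO without virus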). Conditions: HEK293 RL24 IRF3 luciferase reporter, at 10 µM, stronger effect = higher value.
The nature of assay [8]: inhibitors of poly I:C-induced TLR3 signaling, primary screen, cell-based, poly I:C stimulus, luciferase, 10K MLSCN set (AID 602277;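 active = inhibition of the reporter signal at or above 50%; inactive = inhibition below 50%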). Conditions: HEK293-TLR3 RL24 IRF3 luciferase reporter, at 10 µM, stronger effect = higher value. Background: Reporter assays use an easily measured gene product as a stand-in for the process of interest.

Active and inactive are the calls of the source.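 Rule for the calls, unless noted: active = NADPH fluorescence slope more negative than the mean of all samples by about 3 SD, 99.7% confidence; inactive = the rest.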

Chain of Voltage-gated potassium channel subunit beta-2 (Rattus norvegicus) (P62483 whole entry, looked up): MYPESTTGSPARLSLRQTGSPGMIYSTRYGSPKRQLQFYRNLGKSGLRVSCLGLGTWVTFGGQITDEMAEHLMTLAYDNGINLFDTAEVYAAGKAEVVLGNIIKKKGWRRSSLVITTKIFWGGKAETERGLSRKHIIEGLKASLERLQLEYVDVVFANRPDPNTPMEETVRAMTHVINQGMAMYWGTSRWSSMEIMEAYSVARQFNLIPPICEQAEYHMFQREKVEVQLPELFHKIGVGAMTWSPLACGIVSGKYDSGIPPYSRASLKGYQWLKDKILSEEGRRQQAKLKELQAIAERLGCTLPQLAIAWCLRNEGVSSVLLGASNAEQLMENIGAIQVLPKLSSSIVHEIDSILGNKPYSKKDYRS
Chain of Muscarinic acetylcholine receptor M4 (Homo sapiens) (P08173 whole entry, looked up): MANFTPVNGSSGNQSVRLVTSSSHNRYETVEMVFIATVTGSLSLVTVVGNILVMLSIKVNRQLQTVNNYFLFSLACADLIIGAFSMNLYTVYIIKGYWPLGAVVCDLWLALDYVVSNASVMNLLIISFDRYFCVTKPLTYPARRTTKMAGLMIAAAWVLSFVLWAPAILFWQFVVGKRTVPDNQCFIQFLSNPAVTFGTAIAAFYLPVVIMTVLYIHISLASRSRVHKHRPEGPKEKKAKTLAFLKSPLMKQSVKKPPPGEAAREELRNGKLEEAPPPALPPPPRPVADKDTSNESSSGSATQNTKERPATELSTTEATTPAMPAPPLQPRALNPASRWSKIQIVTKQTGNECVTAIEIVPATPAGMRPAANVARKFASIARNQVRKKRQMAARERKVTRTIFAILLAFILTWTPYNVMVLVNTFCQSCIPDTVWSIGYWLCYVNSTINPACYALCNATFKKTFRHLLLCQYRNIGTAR

By inhibition is commonly meant the relative decrease from the control value, in per cent. Regarding `C/C(=C\c1cc(C(=O)O)c(C)o1)CO`, the cell count in assay [1] was found to be 417. Also, the inhibition was 5.1% (inactive) in assay [1], 39.5% (inactive) in assay [3], -6.67% (inactive) in assay [7] and -4.63% (inactive) in assay [8]. Besides, the inhibition of aggregation in assay [2] is 4.9% (inactive). Moreover, the nuclei count in assay [2] came out at 94.9%; in assay [3] it was 103%. The values for the fluorescence slope in assay [4] and in assay [6] were -0.431 (inactive) and 0.00423 (inactive), respectively. Also, the NADPH fluorescence slope in assay [5] is -0.00049 (inactive).
On to `CC(C)c1ccc(-c2nc(N3CCCCC3)[nH]c(=O)c2C#N)cc1`, for which the cell count in assay [1] stood at 459. The inhibition in assay [1] was -4.5% (inactive); in assay [3], -48.9% (inactive); in assay [7], -5% (inactive); in assay [8] it was -1.05% (inactive). Further, the inhibition of aggregation in assay [2] is -12% (inactive). Moreover, the nuclei count was found to be 102% in assay [2] and 107% in assay [3]. Moreover, the fluorescence slope is -0.478 (inactive) in assay [4] and 0.00632 (inactive) in assay [6]. For the same molecule, the NADPH fluorescence slope in assay [5] was -3.9e-06 (inactive).
`O=C1c2ccccc2NC(c2ccco2)N1O` (centres undefined): the cell count in assay [1] was 426. The inhibition in assay [1] was 3% (inactive); in assay [3], -169% (inactive); in assay [7] it was 8.36% (inactive); in assay [8] it was 10.8% (inactive). In addition, the inhibition of aggregation in assay [2] is -3.7% (inactive). Also, the nuclei count in assay [2] came out at 110%; in assay [3], 132%. Also, the fluorescence slope in assay [4] is -0.579 (inactive); in assay [6], 0.006 (inactive). In addition, the NADPH fluorescence slope in assay [5] was -2.1e-05 (inactive).
For `CN(c1cccc(NC(=O)COc2ccccc2)c1)S(C)(=O)=O`, in assay [1], the cell count turned out to be 226. Also, the inhibition in assay [1] was 7.2% (inactive); in assay [3] it was -143% (inactive); in assay [7], -58.9% (inactive); in assay [8], -120% (inactive). For the same molecule, the inhibition of aggregation in assay [2] is 21.6% (inactive). For the same molecule, the nuclei count in assay [2] turned out to be 91.6%; in assay [3], 111%. Besides, the fluorescence slope in assay [4] is -0.49 (inactive); in assay [6] it was 0.00411 (inactive). For the same molecule, the NADPH fluorescence slope in assay [5] is 6.4e-05 (inactive).
`C/C(Cl)=C\Cn1c(NCCc2ccccc2)nc2c1c(=O)n(C)c(=O)n2C`: the cell count in assay [1] stood at 636. In addition, the inhibition was -7.8% (inactive) in assay [1], 6.4% (inactive) in assay [3], 12.1% (inactive) in assay [7] and 2.85% (inactive) in assay [8]. Further, the inhibition of aggregation in assay [2] was 29.8% (inactive). Also, the results for the nuclei count in assay [2] and in assay [3] were 84.6% and 96.4%, respectively. Moreover, the values for the fluorescence slope in assay [4] and in assay [6] were -0.286 (inactive) and 0.00523 (inactive), respectively. Moreover, the NADPH fluorescence slope in assay [5] is -2.8e-05 (inactive).
Turning to `CCCn1c(SCC(=O)Nc2cc(C)on2)nc2c1c(=O)n(C)c(=O)n2C`, in assay [1], the cell count was 400. Moreover, the inhibition is 6.8% (inactive) in assay [1], -36.6% (inactive) in assay [3], -5.89% (inactive) in assay [7] and 0.557% (inactive) in assay [8]. Also, the inhibition of aggregation in assay [2] is 3.2% (inactive). The nuclei count turned out to be 95.2% in assay [2] and 152% in assay [3]. Besides, the fluorescence slope is -0.551 (inactive) in assay [4] and 0.00431 (inactive) in assay [6]. Further, the NADPH fluorescence slope in assay [5] is -2.8e-05 (inactive).
Regarding `Clc1ccc(SCCn2ccnc2)cc1`, the cell count in assay [1] is 481. The inhibition was 10.1% (inactive) in assay [1], -245% (inactive) in assay [3], 2.29% (inactive) in assay [7] and 5.02% (inactive) in assay [8]. The inhibition of aggregation in assay [2] is -7.9% (inactive). The nuclei count is 104% in assay [2] and 137% in assay [3]. In addition, the values for the fluorescence slope in assay [4] and in assay [6] were -0.325 (inactive) and 0.00636 (inactive), respectively. Also, in assay [5], the NADPH fluorescence slope was -2.6e-05 (inactive).
`COc1cc(OC)cc(-c2nnc(Nc3nc4c(F)cccc4s3)o2)c1`: the cell count in assay [1] amounted to 345. In addition, the inhibition was -3.8% (inactive) in assay [1], 28.3% (inactive) in assay [3], 17.6% (inactive) in assay [7] and 12.9% (inactive) in assay [8]. Also, the inhibition of aggregation in assay [2] is 12% (inactive). Besides, the nuclei count was 84.3% in assay [2] and 92.1% in assay [3]. For the same molecule, the fluorescence slope in assay [4] is -0.336 (inactive); in assay [6] it was 0.0196 (active). Moreover, the NADPH fluorescence slope in assay [5] was 7e-05 (inactive).
For `CN(C(=O)c1ccccn1)c1nnc(-c2ccncc2)s1`, the cell count in assay [1] came to 551. In addition, the inhibition in assay [1] was 5% (inactive); in assay [3], -35.7% (inactive); in assay [7], 6.96% (inactive); in assay [8], -3.15% (inactive). The inhibition of aggregation in assay [2] was -7.6% (inactive). Also, the nuclei count in assay [2] was 111%; in assay [3], 109%. Further, the fluorescence slope in assay [4] was -0.267 (inactive); in assay [6], 0.00597 (inactive). The NADPH fluorescence slope in assay [5] was -1.3e-05 (inactive).
On to `CCOC(=O)c1cc2oc(C)cc2n1CC(=O)OC1CCCCC1`, for which the cell count in assay [1] came out at 353. Moreover, the inhibition is 5.3% (inactive) in assay [1], -13.6% (inactive) in assay [3], 1.83% (inactive) in assay [7] and 16.4% (inactive) in assay [8]. Besides, the inhibition of aggregation in assay [2] is -10.9% (inactive). In addition, the nuclei count in assay [2] worked out at 110%; in assay [3], 102%. For the same molecule, the fluorescence slope was -0.584 (inactive) in assay [4] and 0.00678 (inactive) in assay [6]. The NADPH fluorescence slope in assay [5] is -2.1e-06 (inactive).
As for `COC(=O)c1cccc(NC(=O)NC2CCCN2S(=O)(=O)c2ccc(Cl)cc2)c1` (centres undefined), the cell count in assay [1] amounted to 612. Also, the inhibition was -16.1% (inactive) in assay [1], -144% (inactive) in assay [3], 14% (inactive) in assay [7] and 20.5% (inactive) in assay [8]. Moreover, the inhibition of aggregation in assay [2] is 2.9% (inactive). Further, the nuclei count in assay [2] is 101%; in assay [3], 141%. The fluorescence slope in assay [4] is -0.392 (inactive); in assay [6], 0.00559 (inactive). The NADPH fluorescence slope in assay [5] was -6.9e-05 (inactive).
Turning to `Cc1ccccc1S(=O)(=O)Cc1ccc(C(=O)NCc2cccnc2)o1`, the cell count in assay [1] was 596. The inhibition in assay [1] is -2.3% (inactive); in assay [3], 9.8% (inactive); in assay [7], 16.7% (inactive); in assay [8], 19.4% (inactive). Moreover, the inhibition of aggregation in assay [2] was 9% (inactive). Further, the nuclei count worked out at 105% in assay [2] and 112% in assay [3]. Moreover, the fluorescence slope in assay [4] was -0.546 (inactive); in assay [6] it was 0.00552 (inactive). In addition, in assay [5], the NADPH fluorescence slope is 4e-05 (inactive).
For `COc1ccc(CCn2c(N)c(C#N)c3nc4ccccc4nc32)cc1OC`, the cell count in assay [1] worked out at 397. The inhibition in assay [1] is -2.3% (inactive); in assay [3], 21.9% (inactive); in assay [7], 17.3% (inactive); in assay [8], 13.6% (inactive). Moreover, the inhibition of aggregation in assay [2] is -8% (inactive). For the same molecule, the nuclei count in assay [2] was 105%; in assay [3], 150%. Besides, the fluorescence slope is -0.52 (inactive) in assay [4] and 0.00433 (inactive) in assay [6]. In assay [5], the NADPH fluorescence slope is -5.8e-05 (inactive).
As to `CC(C)CCNC(=O)NC(=O)CSc1nnc(-c2ccccc2Br)o1`, in assay [1], the cell count was 538. Further, the inhibition in assay [1] was -16.6% (inactive); in assay [3], -32.9% (inactive); in assay [7], -3.6% (inactive); in assay [8], 20.3% (inactive). Moreover, the inhibition of aggregation in assay [2] was 2% (inactive). Further, the results for the nuclei count in assay [2] and in assay [3] were 104% and 125%, respectively. Moreover, the values for the fluorescence slope in assay [4] and in assay [6] were -0.458 (inactive) and 0.0066 (inactive), respectively. Also, in assay [5], the NADPH fluorescence slope is 2.9e-05 (inactive).

The values above are taken from PubChem BioAssay.
